Laboratory results: ChEMBL document CHEMBL4765252, “Design, synthesis, and biological evaluation of novel 4H-chromen-4-one derivatives as antituberculosis agents against multidrug-resistant tuberculosis” (Eur J Med Chem, 2020)
Values after ≈ are worked out from the molar mass of the structure shown.

Assays:
[1] = tested on: Mycobacterium tuberculosis; test: Antitubercular activity against Mycobacterium tuberculosis H37Rv assessed as inhibition of bacterial growth; assay type: functional
[2] = tested on: Mycobacterium tuberculosis; test: microbe, parasite or virus in culture; settings: mc2-7000, 144 h
Vero = test: Cytotoxicity against African green monkey Vero cells assessed as reduction in cell viability; assay type: cell-based; settings: Chlorocebus sabaeus
[3] = Selectivity index, ratio of IC50 for African green monkey Vero cells to MIC for Mycobacterium tuberculosis H37Rv; assay type: toxicity; settings: read-out: Selectivity Index
Outline: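 SI was calculated as Vero cell cytotoxicity IC50 divided by H37Rv MIC, both in μg/mL.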

[4] = Metabolic stability of the compound in mouse liver microsomes assessed as parent compound remaining […]; assay type: ADME, Microsome; settings: read-out: Stabilty
[5] = Metabolic stability of the compound in mouse liver microsomes; assay type: ADME, Microsome
Outline: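 Compound was incubated with mouse liver microsomes plus NADPH for 30 min. Remaining substrate concentration was normalized to the time-zero concentration and given as % remaining. The stability call was made from incubations run without the NADPH cofactor.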

[6] = Metabolic stability of the compound in human liver microsomes; assay type: ADME, Microsome
[7] = tested on: Mycobacterium tuberculosis; test: Antitubercular activity against Mycobacterium tuberculosis H37Rv assessed as inhibition of bacterial growth incubated for 6 days by MABA assay; assay type: functional; settings: 144 h, time 6 day
[8] = Toxicity in BALB/c mouse infected with Mycobacterium tuberculosis H37Rv assessed as body weight at 25 mg/kg, po administered for 21 days (reference value: 21.32 +/- 1.03 gms); assay type: organism-based; settings: in vivo, 504 h, time 21 day
[9] = tested on: Mycobacterium tuberculosis; test: In vivo antitubercular activity against Mycobacterium tuberculosis H37Rv infected in BALB/c mouse assessed as reduction in bacterial burden in lungs at 25 mg/kg, po administered for 21 days (reference value: 5.35 +/-0.17 log10CFU); assay type: functional; settings: time 21 day
[10] = Tmax in BALB/c mouse at 100 mg/kg, po administered as single dose; assay type: ADME, organism-based; settings: in vivo
[11] = Elimination half life in BALB/c mouse at 100 mg/kg, po administered as single dose; assay type: ADME, organism-based; settings: in vivo, read-out: beta t1/2 (converted)
[12] = Elimination half life in BALB/c mouse at 5 mg/kg, iv administered as single dose; assay type: ADME, organism-based; settings: in vivo, read-out: beta t1/2 (converted)
[13] = Cmax in BALB/c mouse at 5 mg/kg, iv administered as single dose; assay type: ADME, organism-based; design: route intravenous, dose 5 mg/kg; settings: in vivo
[14] = Cmax in BALB/c mouse at 100 mg/kg, po administered as single dose; assay type: ADME, organism-based; design: route oral, dose 100 mg/kg; settings: in vivo
[15] = AUC (0 to t) in BALB/c mouse at 5 mg/kg, iv administered as single dose; assay type: ADME, organism-based; design: dose 5 mg/kg; settings: in vivo
[16] = AUC (0 to t) in BALB/c mouse at 100 mg/kg, po administered as single dose; assay type: ADME, organism-based; design: dose 100 mg/kg; settings: in vivo
[17] = AUC (0 to infinity) in BALB/c mouse at 5 mg/kg, iv administered as single dose; assay type: ADME, organism-based; design: time infinity, route intravenous, dose 5 mg/kg; settings: in vivo
[18] = AUC (0 to infinity) in BALB/c mouse at 100 mg/kg, po administered as single dose; assay type: ADME, organism-based; design: time infinity, route oral, dose 100 mg/kg; settings: in vivo
[19] = MRT (0 to t) in BALB/c mouse at 5 mg/kg, iv administered as single dose; assay type: ADME, organism-based; settings: in vivo
[20] = MRT (0 to t) in BALB/c mouse at 100 mg/kg, po administered as single dose; assay type: ADME, organism-based; settings: in vivo
[21] = MRT (0 to infinity) in BALB/c mouse at 5 mg/kg, iv administered as single dose; assay type: ADME, organism-based; settings: in vivo
[22] = MRT (0 to infinity) in BALB/c mouse at 100 mg/kg, po administered as single dose; assay type: ADME, organism-based; settings: in vivo
[23] = Volume of distribution in BALB/c mouse at 5 mg/kg, iv administered as single dose; assay type: ADME, organism-based; settings: in vivo
[24] = Clearance in BALB/c mouse at 5 mg/kg, iv administered as single dose; assay type: ADME, organism-based; settings: in vivo
[25] = Oral bioavailability in BALB/c mouse at 100 mg/kg; assay type: ADME, organism-based; settings: in vivo
[26] = Toxicity in BALB/c mouse infected with Mycobacterium tuberculosis H37Rv assessed as body weight at 100 mg/kg, po administered for 21 days (reference value: 21.32 +/- 1.03 gms); assay type: organism-based; settings: in vivo, 504 h, time 21 day
[27] = tested on: Mycobacterium tuberculosis; test: In vivo antitubercular activity against Mycobacterium tuberculosis H37Rv infected in BALB/c mouse assessed as reduction in bacterial burden in lungs at 100 mg/kg, po administered for 21 days (reference value: 5.35 +/-0.17 log10CFU); assay type: functional; settings: time 21 day
[28] = tested on: Mycobacterium tuberculosis; test: Antitubercular activity against Mycobacterium tuberculosis H37Rv assessed as inhibition of bacterial growth measured after 7 days by resazurin assay; assay type: functional; settings: 168 h, time 7 day

Compound `O=c1cc(-c2ccccc2)oc2ccc(O)c(CN3CCCCC3)c12` has an MIC [1] of 3.12 µg/mL.

For `CCN(CC)Cc1c(O)ccc2oc(-c3ccc(O)cc3)cc(=O)c12`, the MIC [1] was 29.9 µg/mL.

Work on `O=c1cc(-c2ccc(O)cc2)oc2ccc(O)c(CNC3CCCCC3)c12` yielded an MIC [1] greater than 32 µg/mL.

For `CNC(=O)c1c(-c2ccc(O)cc2)oc2ccc(O)c(CN3CCCCC3)c12`, the MIC [1] was 0.047 µg/mL and the MIC [2] was 0.09 µM (≈ 0.0342 µg/mL).

`CNC(=O)c1c(-c2ccccc2)oc2ccc(O)c(CN3CCCC3)c2c1=O` gave an MIC [1] greater than 32 µg/mL.

In the case of `O=c1cc(-c2ccc(O)cc2)oc2ccc(O)c(CN3CCCC3)c12`, the MIC [1] is reported as 0.938 µg/mL, the IC50 (Vero) is reported as 8.8 µg/mL (≈ 26.1 µM) and the selectivity ratio [3] is reported as 9. The remaining at 0.5 h [4] was 102%, the Stabilty [5] was “Stable” and the Stabilty [6] was “Stable”.

`O=c1cc(-c2ccccc2)oc2ccc(O)c(CN3CC4(CSC4)C3)c12` gave an MIC [1] of 31.1 µg/mL.

`O=c1cc(-c2ccccc2)oc2ccc(O)c(CN3CCCC3)c12` gave an MIC [1] of 3.68 µg/mL.

Compound `CCOC(=O)c1c(-c2ccccc2)oc2ccc(O)c(CN3CCCC3)c2c1=O` has an MIC [1] greater than 32 µg/mL.

Compound `CCOC(=O)c1c(-c2ccc(O)cc2)oc2ccc(O)c(CN3CCC3)c2c1=O` has an MIC [1] of 7.91 µg/mL.

Work on `CCOC(=O)c1c(NC(=O)c2c(F)c(F)c(F)c(F)c2F)sc2c1CCN(CC)C2` yielded an MIC [7] of 0.23 µM (≈ 0.103 µg/mL).

For `CNC(=O)c1c(-c2ccccc2)oc2ccc(O)c(CN3CCC3)c2c1=O`, the MIC [1] was greater than 32 µg/mL.

Work on `CNC(=O)c1c(-c2ccccc2)oc2ccc(O)c(CN3CCCCC3)c2c1=O` yielded an MIC [1] greater than 32 µg/mL.

With `O=c1cc(-c2ccc(Cl)cc2)oc2ccc(O)c(CN3CCC3)c12` the MIC [1] was 28.5 µg/mL.

With `CCOC(=O)c1c(-c2ccccc2)oc2ccc(O)c(CN3CCCCC3)c2c1=O` the MIC [1] was 31.9 µg/mL.

`O=c1cc(-c2ccc(O)cc2)oc2ccc(O)c(CN3CCOCC3)c12` showed an MIC [1] greater than 32 µg/mL.

`O=c1cc(-c2ccc(O)cc2)oc2ccc(O)c(CN3CCCCCC3)c12` gave an MIC [1] of 7.2 µg/mL.

`O=c1cc(-c2ccc(O)cc2)oc2ccc(O)c(CN3CCCCC3)c12` showed an MIC [1] of 3.84 µg/mL.

Compound `COC(=O)c1c(NC(=O)c2c(F)c(F)c(F)c(F)c2F)sc2c1CCCCC2` has an MIC [1] of 1 µM.

In the case of `O=c1cc(-c2ccccc2)oc2ccc(O)c(CN3CCC3)c12`, the MIC [1] is reported as 3.22 µg/mL.

Compound `CCOC(=O)c1c(NC(=O)c2c(F)c(F)c(F)c(F)c2F)sc(C(N)=O)c1C` has an MIC [1] of 0.5 µM.

Compound `O=c1cc(-c2ccc(O)cc2)oc2ccc(O)c(CN3CC4(CSC4)C3)c12` has an MIC [1] of 15.3 µg/mL.

For `O=c1cc(-c2ccc(F)cc2)oc2ccc(O)c(CN3CCC3)c12`, the MIC [1] was 3.55 µg/mL.

Work on `NNC(=O)c1ccncc1` [ISONIAZID] yielded an MIC [1] of 0.039 µg/mL, an Activity [8] of 20.9 g and an Activity [9] of 1.76 log10CFU.

`CCOC(=O)c1c(-c2ccccc2)oc2ccc(O)c(CN3CCC3)c2c1=O` gave an MIC [1] of 14.1 µg/mL.

Work on `Cc1ccc(-c2cc(=O)c3c(CN4CCC4)c(O)ccc3o2)cc1` yielded an MIC [1] of 6.52 µg/mL.

Work on `CCOC(=O)c1c(-c2ccc(O)cc2)oc2ccc(O)c(CN3CCCC3)c2c1=O` yielded an MIC [1] greater than 32 µg/mL.

`CO[C@H]1/C=C/O[C@@]2(C)Oc3c(C)c(O)c4c(O)c(c(/C=N/N5CCN(C)CC5)c(O)c4c3C2=O)NC(=O)/C(C)=C\C=C\[C@H](C)[C@H](O)[C@@H](C)[C@@H](O)[C@@H](C)[C@H](OC(C)=O)[C@@H]1C` [RIFAMPIN] gave an MIC [1] of 0.057 µg/mL.

For `O=c1cc(-c2ccc(O)cc2)oc2ccc(O)c(CN3CCC3)c12`, the MIC [1] was 0.45 µg/mL, the IC50 (Vero) was 53.1 µg/mL (≈ 164 µM) and the selectivity ratio [3] was 117. The remaining at 0.5 h [4] was 96%, the Stabilty [5] was “Stable” and the Stabilty [6] was “Stable”. The Tmax [10] was 0.25 h, the half-life [11] was 1.42 h and the half-life [12] was 1.28 h. It also gave a Cmax [13] of 4460 ng/mL, a Cmax [14] of 1660 ng/mL and an AUC(0-t) [15] of 1030 ng·h/mL. For the same compound, the AUC(0-t) [16] was 4220 ng·h/mL, the AUC(0-inf) [17] was 1040 ng·h/mL and the AUC(0-inf) [18] was 4290 ng·h/mL. For the same compound, the MRT last [19] was 0.61 h, the MRT last [20] was 1.7 h and the MRT inf [21] was 0.69 h. It also gave an MRT inf [22] of 1.82 h, a Vd [23] of 8.86 L/kg and a clearance [24] of 80.1 mL/min/kg. The bioavailability [25] was 20.5%, the Activity [26] was 20.57 g and the Activity [27] was 4.77 log10CFU.

In the case of `COc1ccc(-c2cc(=O)c3cc(O)ccc3o2)cc1`, the MIC [1] is reported as greater than 32 µg/mL.

With `O=c1c(-c2ccc(O)cc2)coc2ccc(O)c(CN3CCCCC3)c12` the MIC [1] was greater than 32 µg/mL.

Compound `CN(C)Cc1c(O)ccc2oc(-c3ccc(O)cc3)cc(=O)c12` has an MIC [1] greater than 32 µg/mL.

In the case of `C=CCCCCCCC[C@H]1C(=O)O[C@@H]1CCCCCNC(=O)c1ccc(N(C)C)cc1`, the MIC [28] is reported as 1.6 µM (≈ 0.686 µg/mL).

For `COc1ccc(-c2cc(=O)c3c(CN4CCCCC4)c(O)ccc3o2)cc1`, the MIC [1] was 7.3 µg/mL.
